Assays:
Transporter = Transporter (Macaca mulatta, UniProt Q7JHP9); assay: Displacement of [3H]WIN-35428 from DAT in rhesus monkey caudate-putamen; format: tissue-based
Method in brief: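 Rhesus or cynomolgus caudate-putamen membranes (4 mg original wet weight/mL) in 50 mM Tris·HCl pH 7.4, 100 mM NaCl. Incubated 2 h at 0-4 °C with 0.3 nM [3H]WIN35,428 and a range of drug concentrations. Filtered on 0.1% BSA-soaked glass fibre filters and scintillation counted. Nonspecific binding defined with 30 μM (-)-cocaine. IC50 is the mean of ≥2 experiments in different brains, each in triplicate.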

[1] = target: Sodium-dependent serotonin transporter (Macaca mulatta, UniProt Q9MYX0); assay: Displacement of [3H]citalopram from SERT in rhesus monkey caudate-putamen; format: tissue-based
Chain of Sodium-dependent serotonin transporter (Q9MYX0 whole entry): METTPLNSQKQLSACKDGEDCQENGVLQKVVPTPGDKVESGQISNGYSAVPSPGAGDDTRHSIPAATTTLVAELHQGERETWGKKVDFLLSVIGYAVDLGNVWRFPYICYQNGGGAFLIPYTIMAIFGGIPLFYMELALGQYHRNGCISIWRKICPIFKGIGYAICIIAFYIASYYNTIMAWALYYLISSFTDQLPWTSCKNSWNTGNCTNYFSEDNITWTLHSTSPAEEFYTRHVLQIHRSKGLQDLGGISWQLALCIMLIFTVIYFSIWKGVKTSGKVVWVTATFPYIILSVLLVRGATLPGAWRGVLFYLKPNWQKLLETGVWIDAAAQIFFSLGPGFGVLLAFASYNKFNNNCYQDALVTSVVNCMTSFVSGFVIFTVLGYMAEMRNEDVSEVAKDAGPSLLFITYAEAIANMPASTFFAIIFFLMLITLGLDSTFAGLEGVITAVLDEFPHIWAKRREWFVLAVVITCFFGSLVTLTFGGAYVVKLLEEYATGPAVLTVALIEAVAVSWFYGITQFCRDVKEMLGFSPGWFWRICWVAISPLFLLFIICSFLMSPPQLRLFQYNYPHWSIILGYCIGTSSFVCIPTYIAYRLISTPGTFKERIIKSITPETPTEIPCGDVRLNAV
Method in brief: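 Caudate-putamen membranes from rhesus or cynomolgus monkey (4 mg original wet weight/mL) in 50 mM Tris·HCl pH 7.4 with 100 mM NaCl. Incubated with 1 nM [3H]citalopram and a range of test drug concentrations for 2 h at 0-4 °C. Filtered over glass fibre filters pre-soaked in 0.1% polyethyleneimine, then scintillation counted. IC50 is the mean of ≥2 independent experiments in different brains, each in triplicate.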

Macaca mulatta = organism: Macaca mulatta; assay: Selectivity for rhesus monkey DAT over rhesus monkey SERT
Method in brief: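 Ratio of SERT IC50 ([3H]citalopram binding) to DAT IC50 ([3H]WIN35,428 binding), both measured in monkey caudate-putamen membranes.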

Chain of Transporter (Q7JHP9 whole entry): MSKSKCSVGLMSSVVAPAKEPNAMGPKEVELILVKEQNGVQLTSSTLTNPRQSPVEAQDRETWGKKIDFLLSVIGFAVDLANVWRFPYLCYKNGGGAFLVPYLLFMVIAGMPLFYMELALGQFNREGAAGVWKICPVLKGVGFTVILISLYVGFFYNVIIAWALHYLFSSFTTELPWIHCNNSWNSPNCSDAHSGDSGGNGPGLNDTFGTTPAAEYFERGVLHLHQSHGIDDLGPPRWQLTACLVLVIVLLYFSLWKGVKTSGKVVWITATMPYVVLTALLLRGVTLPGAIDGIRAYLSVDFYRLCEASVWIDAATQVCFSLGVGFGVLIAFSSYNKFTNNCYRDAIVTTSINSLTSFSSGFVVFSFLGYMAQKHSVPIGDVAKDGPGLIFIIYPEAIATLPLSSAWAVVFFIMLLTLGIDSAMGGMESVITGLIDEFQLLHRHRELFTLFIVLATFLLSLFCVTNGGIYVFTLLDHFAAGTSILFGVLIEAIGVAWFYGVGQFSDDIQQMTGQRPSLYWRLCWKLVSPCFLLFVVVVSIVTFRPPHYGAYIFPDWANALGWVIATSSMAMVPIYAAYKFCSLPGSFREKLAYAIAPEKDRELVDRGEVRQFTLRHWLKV

| SMILES | IC50 (Transporter) | IC50 [1] | Ratio IC50 (Macaca mulatta) |
| --- | --- | --- | --- |
| COC(=O)[C@@H]1C2CCC(C[C@H]1c1ccc(Cl)c(Cl)c1)S2 (stereo partly specified) | 6.9 nM | 99 nM | 14 |
| COC(=O)[C@@H]1[C@@H]2CCC(C[C@@H]1c1ccc(Cl)c(Cl)c1)S2 | 22 nM | 90 nM | 4 |

— ChEMBL document CHEMBL1144528, “Synthesis of 8-thiabicyclo[3.2.1]octanes and their binding affinity for the dopamine and serotonin transporters” (Bioorg Med Chem, 2007)
